Results on 1 compound are retold here after ChEMBL document CHEMBL3745678, “Novel β-Carboline/Hydroxamic Acid Hybrids Targeting Both Histone Deacetylase and DNA Display High Anticancer Activity via Regulation of the p53 Signaling Pathway” (J Med Chem, 2015).

Calls of active or inactive are those of the source. No cut-off for these calls is given here.

A short description of series [1]: Acute toxicity in ICR mouse assessed as survival rate at 300 mg/kg, ip measured on day 14. It counts as organism-based. To be noted: in vivo. Put shortly:
(§1)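 Female ICR mice, single intraperitoneal injection at 585.9, 468.8, […], 300 or 240 mg/kg, or vehicle control, n = 10 per group. Deaths counted at 1 h, 4 h, daily on days 1-4 and over days 5-14. Eating, drinking, body weight and activity observed for 14 days, with survival (%) taken on day 14. LD50 calculated from mortality.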

The subject of series [2] is Mus musculus. Briefly: Toxicity in BALB/c mouse xenografted with human HCT116 cells assessed as body weight change at 90 mg/kg, ip measured twice per week over 22 days. The note with it: in vivo, 528 h. The class given is organism-based, HCT-116.
The subject of series [3] is Mus musculus. Kind of series: Toxicity in BALB/c mouse xenografted with human HCT116 cells assessed as body weight change at 90 mg/kg, po measured twice per week over 22 days. To be noted: in vivo, 528 h. It counts as organism-based, HCT-116.
Series [4] deals with Mus musculus. Briefly: Acute toxicity in ICR mouse assessed as death at 240 to 300 mg/kg, ip measured after 3 days. It counts as organism-based. To be noted: in vivo, 72 h. Put shortly:
as §1

Series [5] in a line: Antiproliferative activity against human SW620 cells assessed as cell viability after 48 hrs by MTT assay. The class given is functional, cell-based. The note with it: SW-620, 48 h.
The subject of series [6] is SW480. Kind of series: Antiproliferative activity against human SW480 cells assessed as cell viability after 48 hrs by MTT assay. It counts as functional, cell-based. The note with it: SW480, 48 h. For orientation: Tetrazolium dyes change colour on reduction, which living cells bring about.
Series [7] addresses T1, Histone deacetylase (Homo sapiens) (UniProt Q13547+O15379+Q9UBN7+Q92769+Q9UQL6+Q8WUI4+Q9BY41+Q96DB2+P56524+Q9UKV0+Q969S8). Briefly: Potency index, ratio of SAHA IC50 to compound IC50 for HDAC in human HeLa cell nuclear extract. The class given is cell-based. Put shortly: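 HDAC source was HeLa nuclear extract. Incubated with compound dilutions and Boc-Lys(Ac)-AMC substrate for 60 min at 37 °C, then lysine developer added for 30 min. Fluorescence read at ex 355/em 460 nm, activity expressed as % of control and IC50 fitted. Index = SAHA IC50 ÷ compound IC50.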

For series [8], the target named is T1, Histone deacetylase (Homo sapiens). Briefly: Inhibition of HDAC in human HCT116 cells assessed as increase in acetyl-alpha-tubulin expression after 48 hrs by immunoblotting analysis. The class given is cell-based. The note with it: HCT-116. Put shortly:
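HCT116 cells treated 48 h with compound, SAHA or vehicle. Lysates probed by immunoblot for acetyl-histone H3 and acetyl-α-tubulin, with β-actin as loading control. Relative levels by densitometric scanning; means ± SD of three experiments.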

Series [9] can be described thus: Cytotoxicity against rat IEC-18 cells assessed as survival after 48 hrs by MTT assay. The class given is cell-based. Put shortly:
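HCT116 and rat IEC-18 cells incubated 48 h over a 0–5 µM range. Viability measured by MTT and expressed as % of control. GI50 taken from the inhibition curves; three independent experiments.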

Series [10] has as its system HCT-116. Kind of series: Induction of PARP cleavage in human HCT116 cells at 1 to 5 uM after 48 hrs by western blot analysis. It counts as functional, cell-based. Put shortly:
(§2)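 HCT116 cells treated 48 h with or without compound. Western blots probed for Bax, Bcl-2, cleaved caspase-3 and PARP. Band intensities relative to β-actin by densitometry; means ± SD from three separate experiments.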
For orientation: In western blotting, separated proteins are transferred to a membrane and probed.

Series [11] relates to HCT-116. Briefly: Induction of caspase-3 cleavage in human HCT116 cells at 1 to 5 uM after 48 hrs by western blot analysis. It counts as functional, cell-based. Put shortly:
as §2

Series [12] deals with HDAC6 (Homo sapiens). Kind of series: Selectivity index, ratio of IC50 for human recombinant HDAC8 to IC50 for human recombinant HDAC6.
For series [13], the target named is T2, Histone deacetylase 8 (Homo sapiens, UniProt Q9BY41).
T2 sequence (Q9BY41 whole entry): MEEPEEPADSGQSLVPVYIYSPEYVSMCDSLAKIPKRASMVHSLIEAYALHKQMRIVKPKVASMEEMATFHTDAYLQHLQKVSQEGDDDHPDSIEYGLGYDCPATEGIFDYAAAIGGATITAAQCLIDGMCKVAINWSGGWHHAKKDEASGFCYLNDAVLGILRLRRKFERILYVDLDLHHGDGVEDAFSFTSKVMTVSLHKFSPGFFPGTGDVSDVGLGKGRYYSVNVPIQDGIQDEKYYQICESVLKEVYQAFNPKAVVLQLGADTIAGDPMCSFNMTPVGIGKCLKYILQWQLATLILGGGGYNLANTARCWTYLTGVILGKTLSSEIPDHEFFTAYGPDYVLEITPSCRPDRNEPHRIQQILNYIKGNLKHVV
Kind of series: Inhibition of recombinant human HDAC8 using Boc-Lys (Ac)-AMC as substrate after 60 mins by fluorometric analysis.

Usually IC50 stands for the concentration that gives 50% inhibition. In general, GI50 refers to the concentration giving 50% growth inhibition. Consider `COc1ccc(-c2nc(NC(=O)NCCCC(=O)NO)cc3c2[nH]c2ccccc23)cc1`, for which the survival at 14 day in [1] is 90%. The Activity entry in series [2], in [3] and in series [4] was “Non-toxic” each time. For the same compound, the half-maximal inhibitory concentration (IC50) was 940 nM in series [5], 1160 nM in series [6] and 160 nM in [13]. The Ratio IC50 stood at 2 in series [7] and 5 in [12]. For the same compound, the inhibition result in [8] is “Dose-dependent effect”. Further, the GI50 at 48 h in series [9] amounted to 5460 nM. Further, the result in series [10] and in series [11] was Active.
